Data: ChEMBL document CHEMBL1949567, “Novel synthesis and biological evaluation of enigmols as therapeutic agents for treating prostate cancer” (ACS Med Chem Lett, 2011)
pIC50: −log10 of the molar value. Active and inactive are the calls of the source. The rule behind the calls is not given here.

Legend:
LNCaP [1] = assay: Cytotoxicity against human LNCAP cells after 24 hrs by WST-1 assay; assay type: functional, cell-based
Summary of the method: (§1)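 PC-3 (androgen-independent) and LNCaP (androgen-sensitive) prostate cancer cells treated for 24 h. Cytotoxicity read by WST-1 assay. IC50 calculated from the resulting data.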

PC-3 [2] = assay: Cytotoxicity against human PC3 cells after 24 hrs by WST-1 assay; assay type: functional, cell-based; conditions: PC-3, 24 h; summary of the method: as §1
PC-3 [3] = assay: Anticancer activity against androgen insensitive human PC3 cells xenografted nude mouse model assessed as decrease in tumor growth rate administered at 10 mg/kg, po once daily administered from day 16 after implantation; assay type: functional, organism-based; set-up: dose 10 mg/kg
Summary of the method: (§2)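 Nude mice bearing established PC-3 tumors (n = 10) given 10 mg/kg daily by oral gavage from day 16 after implantation, with vehicle controls. Tumor growth and body weight measured over time. Growth rates compared by mixed model for repeated measurements, weights by ANOVA.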

Mus musculus [4] = assay: Toxicity in androgen insensitive human PC3 cells xenografted nude mouse model assessed as body weight change administered at 10 mg/kg, po once daily administered from day 16 after implantation; assay type: organism-based, PC-3; set-up: dose 10 mg/kg, route oral; conditions: in vivo; summary of the method: as §2
PC-3 [5] = assay: Anticancer activity against androgen insensitive human PC3 cells xenografted nude mouse model assessed as decrease in tumor growth rate administered at 15 mg/kg, ip administered once in a week on day 22 to day 29 after implantation relative to control; assay type: functional, organism-based; set-up: dose 15 mg/kg
Summary of the method: (§3)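 Nude mice bearing PC-3 xenografts (n = 15). Daily oral gavage at 10 mg/kg from Day 22 to Day 34 after implantation. Docetaxel 15 mg/kg or vehicle given i.p. on Days 22 and 29, alone or combined with gavage. Tumor growth and body weight followed. Growth analysed by mixed model for repeated measurements, weights by ANOVA.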

[6] = Half life in CD-1/Swiss Webster mouse at 30 mg/kg, po by LC/MS/MS analysis; assay type: ADME, organism-based; set-up: dose 30 mg/kg, route oral; conditions: in vivo
Summary of the method: (§4)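 Outbred male Swiss Webster or CD-1 mice, n = 3 per time point, single oral dose of 10 or 30 mg/kg in 10% ethanol/90% olive oil given at 5 mL/kg. Blood drawn from submandibular vein or retro-orbital plexus at set time points. PK parameters calculated from mean plasma concentrations (nM).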

[7] = AUC (0 to t) in CD-1/Swiss Webster mouse at 30 mg/kg, po by LC/MS/MS analysis; assay type: ADME, organism-based; set-up: dose 30 mg/kg, route oral; conditions: plasma; summary of the method: as §4
[8] = Half life in CD-1/Swiss Webster mouse at 10 mg/kg, po by LC/MS/MS analysis; assay type: ADME, organism-based; set-up: dose 10 mg/kg, route oral; conditions: in vivo; summary of the method: as §4
[9] = Apparent volume of distribution during terminal phase in CD-1/Swiss Webster mouse at 10 mg/kg, po by LC/MS/MS analysis; assay type: ADME, organism-based; set-up: dose 10 mg/kg, route oral; conditions: in vivo, read-out: Vz/F; summary of the method: as §4
[10] = Tmax in CD-1/Swiss Webster mouse at 10 mg/kg, po by LC/MS/MS analysis; assay type: ADME, organism-based; set-up: dose 10 mg/kg, route oral; conditions: in vivo; summary of the method: as §4
[11] = Apparent oral clearance in CD-1/Swiss Webster mouse at 30 mg/kg, po by LC/MS/MS analysis; assay type: ADME, organism-based; set-up: dose 30 mg/kg, route oral; conditions: in vivo; summary of the method: as §4
[12] = Cmax in CD-1/Swiss Webster mouse at 10 mg/kg, po by LC/MS/MS analysis; assay type: ADME, organism-based; set-up: dose 10 mg/kg, route oral; conditions: in vivo; summary of the method: as §4
[13] = AUC (0 to t) in CD-1/Swiss Webster mouse at 10 mg/kg, po by LC/MS/MS analysis; assay type: ADME, organism-based; set-up: dose 10 mg/kg, route oral; conditions: plasma; summary of the method: as §4
[14] = Tmax in CD-1/Swiss Webster mouse at 30 mg/kg, po by LC/MS/MS analysis; assay type: ADME, organism-based; set-up: dose 30 mg/kg, route oral; conditions: in vivo; summary of the method: as §4
[15] = AUC (0 to infinity) in CD-1/Swiss Webster mouse at 30 mg/kg, po by LC/MS/MS analysis; assay type: ADME, organism-based; set-up: time infinity, dose 30 mg/kg, route oral; conditions: plasma; summary of the method: as §4
[16] = Apparent oral clearance in CD-1/Swiss Webster mouse at 10 mg/kg, po by LC/MS/MS analysis; assay type: ADME, organism-based; set-up: dose 10 mg/kg, route oral; conditions: in vivo; summary of the method: as §4
[17] = (§5) Apparent volume of distribution during terminal phase in CD-1/Swiss Webster mouse at 30 mg/kg, po by LC/MS/MS analysis; assay type: ADME, organism-based; set-up: dose 30 mg/kg, route oral; conditions: CD-1/Swiss Webster, in vivo, read-out: Vz/F; summary of the method: as §4
[18] = AUC (0 to infinity) in CD-1/Swiss Webster mouse at 10 mg/kg, po by LC/MS/MS analysis; assay type: ADME, organism-based; set-up: time infinity, dose 10 mg/kg, route oral; conditions: plasma; summary of the method: as §4
[19] = Cmax in CD-1/Swiss Webster mouse at 30 mg/kg, po by LC/MS/MS analysis; assay type: ADME, organism-based; set-up: dose 30 mg/kg, route oral; conditions: in vivo; summary of the method: as §4
Mus musculus [20] = assay: Toxicity in androgen sensitive human LNCAP cells xenografted nude mouse model assessed as body weight change at 10 mg/kg, po once daily after day 14 of implantation; assay type: organism-based; set-up: dose 10 mg/kg, route oral; conditions: in vivo
Summary of the method: (§6)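 Nude mice bearing palpable subcutaneous LNCaP tumors (n = 10–12 per group). Castration or sham surgery on Day 13 after implantation. Daily oral gavage of 10 mg/kg or vehicle from Day 14. Tumor growth followed over time and body weights monitored. Controls sacrificed Day 36 for tumor burden; some groups continued longer. Growth analysed by mixed model for repeated measurements, weights by ANOVA.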

LNCaP [21] = assay: Anticancer activity against androgen sensitive human LNCAP cells xenografted nude mouse model assessed as reduction in tumor growth rate administered at 10 mg/kg, po once daily after day 14 of implantation measured on day 36 relative to control; assay type: functional, organism-based; set-up: dose 10 mg/kg; summary of the method: as §6
[22] = Drug uptake in rat prostate tissue at 100 mg/kg, po; assay type: ADME, organism-based, Prostate gland; set-up: dose 100 mg/kg, route oral; conditions: in vivo, read-out: Drug uptake
PC-3 [23] = assay: Anticancer activity against androgen insensitive human PC3 cells xenografted nude mouse model assessed as decrease in tumor growth rate administered at 10 mg/kg, po once daily administered from day 22 to day 34 after implantation coadministered with docetaxel relative to control; assay type: functional, organism-based; set-up: dose 10 mg/kg; summary of the method: as §3
LNCaP [24] = assay: Anticancer activity in androgen sensitive human LNCAP cells xenografted castrated mouse model assessed as reduction in tumor growth rate administered at 10 mg/kg, po once daily from day 14 after implantation measured on day 38 relative to control; assay type: functional, organism-based; set-up: dose 10 mg/kg; summary of the method: as §6
Mus musculus [25] = assay: Toxicity in androgen insensitive human PC3 cells xenografted nude mouse model assessed as body weight change administered at 10 mg/kg, po once daily administered from day 22 to day 34 after implantation; assay type: organism-based, PC-3; set-up: dose 10 mg/kg, route oral; conditions: in vivo; summary of the method: as §3
Mus musculus [26] = assay: as §5; assay type: ADME, organism-based; set-up: dose 30 mg/kg, route oral; conditions: in vivo; summary of the method: as §4
PC-3 [27] = assay: Anticancer activity against androgen insensitive human PC3 cells xenografted nude mouse model assessed as decrease in tumor growth rate administered at 10 mg/kg, po once daily administered from day 16 after implantation
PC-3 [28] = assay: Anticancer activity against androgen insensitive human PC3 cells xenografted nude mouse model assessed as decrease in tumor growth rate administered at 10 mg/kg, po once daily administered from day 22 to day 34 after implantation relative to control; assay type: functional, organism-based; set-up: dose 10 mg/kg; summary of the method: as §3
Mus musculus [29] = assay: Toxicity in androgen sensitive human LNCAP cells xenografted castrated mouse model assessed as body weight change at 10 mg/kg, po once daily after day 14 of implantation; assay type: organism-based; set-up: dose 10 mg/kg, route oral; conditions: in vivo; summary of the method: as §6

Structure (SMILES)	pIC50 (LNCaP [1])	pIC50 (PC-3 [2])	Activity (PC-3 [3])	Activity (Mus musculus [4]) [%]	half-life [6] [h]	AUC(0-t) [7] [µM·h]	half-life [8] [h]	Vd/F [9] [L/kg]	Tmax [10] [h]	CL/F [11] [mL/min/kg]	Cmax [12] [nM]	AUC(0-t) [13] [µM·h]	Tmax [14] [h]	AUC(0-inf) [15] [µM·h]	CL/F [16] [mL/min/kg]	AUC(0-inf) [18] [µM·h]	Cmax [19] [nM]	further results
CCCCCCCCCCCCC[C@@H](O)C[C@@H](O)[C@H](C)N	4.30	4.31																
CCCCCCCCCCCCC[C@H](O)C[C@@H](O)[C@H](C)N	5.30	5.01	Active	0.3														
CC(=O)O[C@@]12CO[C@@H]1C[C@H](O)[C@@]1(C)C(=O)[C@H](O)C3=C(C)[C@@H](OC(=O)[C@H](O)[C@@H](NC(=O)OC(C)(C)C)c4ccccc4)C[C@@](O)([C@@H](OC(=O)c4ccccc4)[C@H]21)C3(C)C																		Activity (PC-3 [5]): Active
CCCCCCCCCCCCC[C@@H](O)C[C@H](O)[C@H](C)N	5.01	4.99	Active	0.3														
CCCCCCCCCCCCC[C@H](O)C[C@H](O)[C@H](C)NC	4.60	4.98			12	13.6	15	117	4	83.3	232	3.86	2	17.9	83.3	5.99	1120	Vd/F [17]: 90 L/kg
CCCCCCCCCCCCC[C@H](O)C[C@H](O)[C@H](C)N [ENIGMOL]	5.01	4.99	Active		5	5.96	11	211	2	233	137	1.88	2	6.96	217	2.54	705	Activity (Mus musculus [20]): < 6%; Activity (LNCaP [21]): Active; concentration [22]: 10000 nM; Activity (PC-3 [23]): Active; Activity (LNCaP [24]): Active; Activity (Mus musculus [25]): 0.3%; Vz/F (Mus musculus [26]): 107 L/kg; Activity (PC-3 [27]): Active; Activity (PC-3 [28]): Active; Activity (Mus musculus [29]): < 6%
